An excerpt weighted towards active compounds, which were near 3.8% of everything screened.
hERG protect = hERG rescue from dofetilide block, primary screen, cell-based, CHO-hERG, FluxOR thallium flux, dofetilide IC70; dofetilide IC70 present; Voltage-gated inwardly rectifying potassium channel KCNH2 (Homo sapiens), Q12809; hit rate 0.51% among 310,000; AID 1511, 2009; activation (rescue from dofetilide block), less the hit threshold, % at 10 µM;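 active means activation above the mean of controls blocked by dofetilide plus 5 SD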;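 further: thallium influx through hERG after potassium depolarization seen as dye fluorescence rise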
KCNQ1 block = inhibitors of human KCNQ1 channel, primary screen, cell-based, thallium flux, high-throughput. B-score at 10 µM. AID 2642, 2010. CHO-K1 KCNQ1, FluxOR thallium flux fluorescence; hits give high values. hit rate 1.3% among 310,000. Potassium voltage-gated channel subfamily KQT member 1 (Homo sapiens), P51787;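 active means compounds whose thallium flux B-score, printed positive for inhibition, exceeds three library SD while starting fluorescence stays within three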;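 further: channel opened by potassium depolarization with thallium stimulus after 20 min compound exposure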
Target sequence (P51787 whole entry, looked up): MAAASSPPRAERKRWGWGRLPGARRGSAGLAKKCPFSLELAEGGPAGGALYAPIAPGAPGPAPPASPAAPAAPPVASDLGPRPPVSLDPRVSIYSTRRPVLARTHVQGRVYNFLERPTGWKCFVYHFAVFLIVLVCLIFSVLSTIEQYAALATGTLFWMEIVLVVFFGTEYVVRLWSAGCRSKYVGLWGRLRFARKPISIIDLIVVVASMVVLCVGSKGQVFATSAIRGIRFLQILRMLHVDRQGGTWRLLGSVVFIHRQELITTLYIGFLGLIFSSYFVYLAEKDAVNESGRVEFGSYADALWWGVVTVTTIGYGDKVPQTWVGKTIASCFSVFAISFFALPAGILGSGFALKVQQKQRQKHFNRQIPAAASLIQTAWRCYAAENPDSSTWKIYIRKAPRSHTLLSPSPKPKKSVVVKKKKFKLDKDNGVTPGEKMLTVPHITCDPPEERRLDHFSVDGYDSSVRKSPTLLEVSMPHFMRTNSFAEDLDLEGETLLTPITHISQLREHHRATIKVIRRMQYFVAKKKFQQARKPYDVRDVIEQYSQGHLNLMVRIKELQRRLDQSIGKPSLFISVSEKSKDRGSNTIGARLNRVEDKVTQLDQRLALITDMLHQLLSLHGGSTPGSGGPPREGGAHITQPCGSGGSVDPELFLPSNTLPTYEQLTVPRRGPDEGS
Kir21 inh = inhibitors of mouse Kir2.1 inward-rectifier potassium channel | Inward rectifier potassium channel 2 (Mus musculus), P35561 | hit rate 0.85% among 310,000 | HEK293-Kir2.1, FluxOR thallium flux fluorescence; hits give low values | B-score at 10 µM;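 active means fluorescence ratio B-score at or below minus 3 SD of library scores, with starting-brightness B-score within 2 SD, cut at about -4.2 in these data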;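 further: channel flux triggered by added potassium and thallium sulfate stimulus; B-score of peak minus minimum fluorescence over baseline after thallium stimulus; more negative B-score means stronger Kir2.1 block with less thallium influx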
KCNQ1 act = potentiators or activators of KCNQ1 channel, primary screen, cell-based, thallium flux, high-throughput; CHO-K1 KCNQ1, thallium flux FluxOR fluorescence; hits give high values; Potassium voltage-gated channel subfamily KQT member 1 (Homo sapiens), P51787; AID 2648, 2010; B-score at 10 µM; hit rate 0.35% among 310,000;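 active means fluorescence ratio B-score, a plate-corrected score, at least three library SD, with initial intensity B-score within 5 SD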
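Schedule – 37 °C overnight plating, 90-min dark dye load, 20-min compound pretreatment · System – stable KCNQ1 CHO-K1 line · Probe or stimulus – thallium- and potassium-containing depolarizing buffer · Measured by – kinetic FluxOR fluorescence, 10 s baseline plus 110 s post-stimulus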
KCNK9 block = KCNK9 potassium channel inhibitors, primary screen, HEK293 cells, thallium flux; Potassium channel subfamily K member 9 (Homo sapiens), Q9NPC2; FluxOR thallium flux fluorescence; hits give low values; B-score at 10 µM; hit rate 1.2% among 310,000; AID 488922, 2010;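 active means ratio B-score over 3 SD below the library mean, with starting fluorescence within 5 SD of its mean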;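 further: negative B-score means less thallium flux so channel inhibition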
KCNK3 block = human KCNK3 channel inhibitors, primary screen, CHO cells, FluxOR thallium flux, B-score; Potassium channel subfamily K member 3 (Homo sapiens), O14649; AID 602410, 2012; FluxOR fluorescence; hits give low values; hit rate 0.84% among 340,000; B-score at 10 µM;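 active means B-score under library mean minus 4 SD, starting fluorescence ratio at most library mean plus 5 SD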;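 further: more negative B-score means stronger inhibition of thallium flux through KCNK3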
* hit, by the source's call; i = inactive; / = no result given.

SMILES	hERG protect	KCNQ1 block	Kir21 inh	KCNQ1 act	KCNK9 block	KCNK3 block
Cc1cc(C)cc(NC(=S)NCC2CCN(C(C)c3ccccc3)C2)c1 (centres undefined)	-16.9	i	-4.89*	i	i	i
N#Cc1ccsc1NC(=O)CN1CCN(c2ccccc2)CC1	8.6*	i	-0.17	i	i	i
Cc1ccc([N+](=O)[O-])cc1NC(=O)C1CCCC1	5.0*	i	0.04	i	i	i
C=C1CCc2c([nH]c3ccc(OCC(C)C)cc23)C1=O	-9.4	i	-0.09	i	i	i
Cc1ccc(C(=O)NNC(=O)c2cccc(Br)c2)cc1	10.9*	i	1.7	i	i	i
CN1CC(c2ccccn2)C2(SC(=S)N(Cc3ccccc3)C2=O)C12C(=O)Nc1ccccc12 (centres undefined)	-10.7	6*	-0.39	i	i	i
O=C(COC(=O)C1CC1)Nc1ccc(S(=O)(=O)N2CCOCC2)cc1	/	/	/	/	/	i
Cc1cc(C)n(-c2ccc(C(=O)Nc3cccc([N+](=O)[O-])c3)cc2)n1	-11.7	9*	1.04	i	i	i
Cc1cccc(CSc2nc3ccccc3c(=O)n2C)c1	/	/	/	/	/	-9.3*
O=C(OCC(=O)N1CCCc2ccccc21)c1cccc(S(=O)(=O)N2CCc3ccccc32)c1	-7.9	i	0.16	i	i	i
CC(CCc1ccccc1)NC(=O)CCc1cn(C)c2ccccc12 (centres undefined)	-5.6	i	-5.63*	i	i	i
CSc1nc(-c2ccc(C)cc2)[nH]c1S(=O)(=O)c1ccccc1	-4.8	i	-1.61	i	i	i
Cc1ccc2[nH]c(=O)c(CN(CCc3ccccc3)C(c3nnnn3Cc3ccco3)C(C)C)cc2c1 (centres undefined)	-5.1	i	0.52	i	i	-8.87*
CCn1ccnc1CNC(=O)c1ccc2oc(C(C)C)nc2c1	-8.4	i	-0.03	i	i	i
Cc1cccc(CN2C(=O)/C(=C\c3ccc(C(=O)NCCN4CCOCC4)cc3)Sc3ccccc32)c1	-25.2	8*	-0.39	i	i	i
Cn1c(O)c(N=NC(=S)Nc2ccccc2F)c2cc(S(=O)(=O)N3CCOCC3)ccc21	11.3*	i	1.02	i	i	i
CC(=O)c1cccc([N+](=O)[O-])c1	/	/	/	/	/	i
COC(=O)c1cnn(-c2ccccc2)c1/C=N/NC(=S)Nc1ccc(Cl)cc1	-7.4	i	0.73	i	i	i
COc1ccccc1-c1cc(C(F)(F)F)nc(S(C)(=O)=O)n1	-9.7	i	1.4	i	i	i
COc1ccc(OC)c(CCNC(=O)Cn2sc3nc(C)cc(C)c3c2=O)c1	-40.7	6*	-1.17	i	i	/
CCCCCCOc1ccc(NC(=O)CC2C(=O)N(CC)C(=S)N2Cc2ccco2)cc1 (centres undefined)	-23.6	9*	2.03	i	i	i
Cc1onc(-c2ccccc2Cl)c1C(=O)N(C)C1CCCCC1	-11.8	i	-0.33	i	i	i
CCC(Sc1ncccc1Nc1ccccn1)C(=O)O (centres undefined)	-10.3	i	-0.91	i	i	i
COc1cc(OC)c(NS(=O)(=O)c2cc(Br)cnc2N)cc1Cl	-6.1	i	-5.81*	i	i	i
CN(CCOc1ccc(Cl)cc1)C(=O)C1CCN(C(=O)c2ccc(F)cc2)CC1	-14.6	i	-0.86	i	i	i
SMILES	hERG protect	KCNQ1 block	Kir21 inh	KCNQ1 act	KCNK9 block	KCNK3 block
CC(=O)Nc1ccc(NC(=O)C2CCCN(c3nnc(-n4cccc4)s3)C2)cc1 (centres undefined)	0.2	i	-4.61*	i	i	i
Cn1c(=O)c2c(nc(C(O)c3ccccc3)n2C)n(C)c1=O (centres undefined)	/	/	/	/	/	i
Cc1cc(C)c(S(=O)(=O)NCc2ccc3c(c2)OCO3)cc1C	-7.3	i	-4.26*	i	i	i
Cn1ccc(C(=O)Oc2ccc(C(=O)Nc3ccc(F)cc3F)cc2)n1	-4.7	i	-0.23	i	i	i
CCOC(=O)CCc1c(C)nc(-n2[nH]c(C)c(CCO)c2=O)[nH]c1=O	-4.1	i	0.17	i	i	i
CCN(CC)CCNC(=S)Nc1ccc2nc(N3CCN(C)CC3)cc(C)c2c1	-6.3	i	-0.02	i	i	i
Fc1cccc(F)c1[B-](F)(F)F	/	/	/	/	/	i
CCN(CC)CCCN(C(=O)c1ccco1)c1nc(-c2ccc(Cl)cc2)cs1	-18.8	i	-6.16*	i	i	i
Cc1cc(/C=N/n2cnnc2)c(C)n1-c1ccc(Cl)cc1Cl	-10.6	i	-0.17	10*	i	i
Cn1nc(-c2ccccc2)c2ncc(C(F)(F)F)cc21	-9.2	i	0.73	i	i	i
CC[n+]1cccc(-c2nc3ccccc3s2)c1	-13.1	i	0	i	i	i
S=c1[nH]c2cc(Cl)ccc2s1	55.2*	i	1.91	74*	i	i
COc1ccc(CC(=O)N/N=C/c2ccc(C)s2)cc1	-7.6	i	-0.97	i	i	i
COc1ccc(CCC(=O)NCCS(=O)(=O)N2CCN(c3ccc(OC)cc3)CC2)cc1	-9.7	i	0.35	i	i	i
C[n+]1ccc(/C=C/c2c[nH]c3ccc(F)cc23)cc1	-18.0	11*	-6.72	i	-6.69*	i
Cc1ccc(/C=N/Nc2ncc(Cl)cc2Cl)s1	-23.1	7*	1.87	i	i	i
COc1cnn(Cc2ccccc2)c(=O)c1SCc1ccccc1	-8.2	i	-4.7*	i	i	i
Cc1ccc(CNC(=O)Cn2cnc3c(NC(=O)OCc4ccccc4)ncnc32)o1	/	/	/	/	/	i
CCOc1ccccc1N(C)C(=O)CCS(=O)(=O)c1ccc2c(c1)NC(=O)CO2	-4.5	i	0.57	i	i	i
CNc1ccccc1C(C)(C)c1cc(-c2cccc([N+](=O)[O-])c2)no1	0.7	i	0.11	i	i	i
CCCCCN(C(=O)CN1CCC(Cc2ccccc2)CC1)c1c(N)n(CCCC)c(=O)[nH]c1=O	-21.6	i	0.3	i	i	i

From PubChem BioAssay
